In ChEMBL document CHEMBL1145212, “Fluorinated diaryl sulfides as serotonin transporter ligands: synthesis, structure-activity relationship study, and in vivo evaluation of fluorine-18-labeled compounds as PET imaging agents” (J Med Chem, 2005):

Legend:
Type in all cases: cell-based
[1] = target: Sodium-dependent dopamine transporter (Homo sapiens, UniProt Q01959); assay: In vitro displacement of [3H]GBR-12935 from human dopamine transporter expressed in HEK293 cells
In short: (§1)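 Competitive binding using cloned human transporters expressed in HEK-293 cells. NET was labelled with [³H]nisoxetine and DAT with [³H]GBR12935, following a previously published procedure.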

[2] = target: Sodium-dependent noradrenaline transporter (Homo sapiens, UniProt P23975); assay: In vitro displacement of [3H]nisoxetine from human norepinephrine transporter expressed in HEK293 cells; in short: as §1
Sodium-dependent noradrenaline transporter, sequence (P23975 whole entry): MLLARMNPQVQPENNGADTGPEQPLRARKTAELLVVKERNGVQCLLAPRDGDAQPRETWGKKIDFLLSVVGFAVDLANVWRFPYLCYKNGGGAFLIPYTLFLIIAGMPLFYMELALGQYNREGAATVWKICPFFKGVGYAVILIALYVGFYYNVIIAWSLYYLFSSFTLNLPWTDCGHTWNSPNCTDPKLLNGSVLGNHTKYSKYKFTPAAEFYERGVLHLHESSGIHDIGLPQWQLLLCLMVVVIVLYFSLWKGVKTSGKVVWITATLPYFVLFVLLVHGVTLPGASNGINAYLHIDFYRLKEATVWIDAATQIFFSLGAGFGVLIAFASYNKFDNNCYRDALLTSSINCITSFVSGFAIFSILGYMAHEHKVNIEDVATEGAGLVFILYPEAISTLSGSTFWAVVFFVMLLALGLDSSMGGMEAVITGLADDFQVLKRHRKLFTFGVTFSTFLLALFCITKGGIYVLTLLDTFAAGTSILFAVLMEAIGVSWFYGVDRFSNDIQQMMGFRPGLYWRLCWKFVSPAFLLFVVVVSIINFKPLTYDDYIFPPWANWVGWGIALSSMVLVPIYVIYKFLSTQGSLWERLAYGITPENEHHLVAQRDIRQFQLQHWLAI

[3] = target: Sodium-dependent serotonin transporter (Homo sapiens, UniProt P31645); assay: In vitro displacement of [3H]paroxetine from human serotonin transporter expressed in HEK293 cells
Sodium-dependent serotonin transporter, sequence (P31645 whole entry): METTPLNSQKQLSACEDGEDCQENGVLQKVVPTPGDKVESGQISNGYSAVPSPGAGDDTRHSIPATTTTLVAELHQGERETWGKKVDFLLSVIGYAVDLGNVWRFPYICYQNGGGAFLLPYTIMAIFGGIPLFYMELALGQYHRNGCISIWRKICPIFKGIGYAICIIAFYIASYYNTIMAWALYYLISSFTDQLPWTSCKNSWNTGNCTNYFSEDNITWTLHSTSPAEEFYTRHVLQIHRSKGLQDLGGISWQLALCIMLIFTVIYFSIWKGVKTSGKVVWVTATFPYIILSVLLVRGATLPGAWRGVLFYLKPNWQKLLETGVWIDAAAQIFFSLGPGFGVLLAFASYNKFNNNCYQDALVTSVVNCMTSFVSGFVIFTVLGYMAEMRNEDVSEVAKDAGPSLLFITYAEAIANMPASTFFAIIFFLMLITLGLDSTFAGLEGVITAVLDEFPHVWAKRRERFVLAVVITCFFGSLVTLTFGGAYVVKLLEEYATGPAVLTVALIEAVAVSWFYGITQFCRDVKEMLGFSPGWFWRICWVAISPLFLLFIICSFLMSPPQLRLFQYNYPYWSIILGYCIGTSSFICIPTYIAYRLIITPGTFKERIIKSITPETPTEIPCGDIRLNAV

Sodium-dependent dopamine transporter, sequence (Q01959 whole entry): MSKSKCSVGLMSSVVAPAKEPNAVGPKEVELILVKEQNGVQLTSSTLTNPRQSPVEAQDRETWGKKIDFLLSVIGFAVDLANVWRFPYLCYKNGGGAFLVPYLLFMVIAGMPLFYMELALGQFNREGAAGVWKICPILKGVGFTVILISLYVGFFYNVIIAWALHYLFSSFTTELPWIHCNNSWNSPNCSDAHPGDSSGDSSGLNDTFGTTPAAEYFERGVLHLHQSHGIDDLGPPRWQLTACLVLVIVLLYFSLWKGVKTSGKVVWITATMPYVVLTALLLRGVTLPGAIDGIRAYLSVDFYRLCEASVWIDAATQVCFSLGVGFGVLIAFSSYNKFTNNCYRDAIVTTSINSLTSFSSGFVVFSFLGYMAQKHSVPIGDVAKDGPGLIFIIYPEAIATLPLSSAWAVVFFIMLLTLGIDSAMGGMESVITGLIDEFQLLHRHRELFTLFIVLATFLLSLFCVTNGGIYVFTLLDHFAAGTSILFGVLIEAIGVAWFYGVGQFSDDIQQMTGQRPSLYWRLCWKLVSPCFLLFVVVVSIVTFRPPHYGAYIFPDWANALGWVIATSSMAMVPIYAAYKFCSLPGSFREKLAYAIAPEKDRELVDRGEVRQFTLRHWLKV

| SMILES | Ki [1] [µM] | Ki [2] [µM] | Ki [3] [nM] |
| --- | --- | --- | --- |
| CCNCc1ccccc1Sc1ccc(C)cc1N | 2.12 | 7.55 |  |
| Cc1ccc(Sc2ccccc2CNCCF)c(N)c1 | 4.43 | 3.91 | 71.3 |
| CN(C)Cc1ccccc1Sc1ccc(I)cc1N |  |  | 1.07 |
